Measurements taken from ChEMBL document CHEMBL1821655, “Identification of SQ609 as a lead compound from a library of dipiperidines” (Bioorg Med Chem Lett, 2011).
≈ marks a conversion by molar mass, not a printed value. Calls of active or inactive are those of the source. The rule behind the calls is not given here.

How the values were obtained:
[1] = system: Mycobacterium tuberculosis; assay: Antimycobacterial activity against Mycobacterium tuberculosis H37Rv ATCC 25618 after 10 to 14 days by microplate alamar blue assay; format: functional
[2] = system: Mycobacterium tuberculosis; assay: Antimycobacterial activity against Mycobacterium tuberculosis pSMT1 infected in mouse J774A.1 ATCC TIB-67 cells assessed as viable bacterial count at 0.125 ug/ml for 4 days followed by 3 days incubation in drug-free medium by luciferase reporter gene assay; format: functional
Outline: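 Mtb-infected J774A.1 mouse macrophages exposed to drug for 4 days, then medium replaced with drug-free medium and cultures incubated 3 more days. Triplicate wells lysed on day 0 and day 7 and viable bacteria measured as relative light units. Isoniazid control at 0.125 μg/ml.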

[3] = system: Mycobacterium tuberculosis; assay: Antimycobacterial activity against recombinant strain Mycobacterium tuberculosis Rv0341 by firefly luciferase reporter gene assay; format: functional, organism-based
Outline: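 Recombinant Mtb carrying a promoter fused to firefly luciferase, which is activated and produces light when cell wall biosynthesis is inhibited. High-throughput luminescence read-out.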

[4] = system: Mycobacterium tuberculosis; assay: Antimycobacterial activity against Mycobacterium tuberculosis pSMT1 infected in mouse J774A.1 ATCC TIB-67 cells assessed as viable bacterial count at 4 ug/ml for 4 days followed by 3 days incubation in drug-free medium by luciferase reporter gene assay; format: functional
[5] = system: Mycobacterium tuberculosis; assay: Antimycobacterial activity against Mycobacterium tuberculosis pSMT1 infected in mouse J774A.1 ATCC TIB-67 cells assessed as inhibition of intracellular bacterial growth at MIC for 4 days followed by 3 days incubation in drug-free medium by luciferase reporter gene assay; format: functional
[6] = system: Mycobacterium tuberculosis; assay: Antimycobacterial activity against Mycobacterium tuberculosis H37Rv infected in C3H/HeNCrlBR mouse assessed as prevention of body weight loss at 10 mg/kg, po administered 7 days after infection for 2 weeks measured after 10 to 15 days relative to control; format: functional, organism-based; parameters: dose 10 mg/kg
Outline: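 Treatment began 7 days after infection: oral gavage once daily at 10 mg/kg for 2 wk. Body weights tracked from day 0 through day 21 and compared with uninfected mice and infected placebo-treated mice. Mortality was followed after therapy ended.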

J774.A1 = assay: Cytotoxicity against mouse J774A1 cells assessed as cell aggregation at 4 ug/ml; format: cell-based

**Q.** How did the MIC [1] turn out when `OC1CCN(CC2CCN(CCC34CC5CC(CC(C5)C3)C4)CC2)CC1` was run?
**A.** Its MIC is 15 µg/mL (≈ 41.6 µM).

**Q.** Which Activity [2] does the source give for `NNC(=O)c1ccncc1` [ISONIAZID] here?
**A.** Its Activity is 4 RLU.

**Q.** With `OC1CCN(CC2CCN(CC3CCCCCC3)CC2)CC1` as the molecule, how does the MIC [1] read?
**A.** The MIC was 14 µg/mL (≈ 45.4 µM).

**Q.** `OC1CCN(CC2CCN(CC34CC5CC(CC(C5)C3)C4)CC2)CC1` was tested. Which Activity [1] did it give?
**A.** The Activity was “Active”.

**Q.** What about the MIC [1] of the same molecule?
**A.** Its MIC is 4 µg/mL (≈ 11.5 µM).

**Q.** What about the Activity [3] of the same molecule?
**A.** Its Activity is “Active”.

**Q.** What about the Activity [4] of the same molecule?
**A.** Its Activity is 354 RLU.

**Q.** And the “inhibition (INH)” value [5]?
**A.** The value was >90%.

**Q.** And the Activity [6]?
**A.** Its Activity is “Active”.

**Q.** With `c1ccc(CC2CCN(CC3CCN(CC(c4ccccc4)c4ccccc4)CC3)CC2)cc1` as the molecule, how does the MIC [1] read?
**A.** Its MIC is 11 µg/mL (≈ 24.3 µM).

**Q.** With `OC1CCN(CC2CCN(C3C4CC5CC(C4)CC3C5)CC2)CC1` (stereo not drawn) as the molecule, how does the Activity [1] read?
**A.** The Activity was “Active”.

**Q.** What about the Activity [3] of the same molecule?
**A.** The Activity was “Active”.

**Q.** For `c1ccc(CC2CCN(CC3CCN(CC45CC6CC(CC(C6)C4)C5)CC3)CC2)cc1`, which MIC [1] is on record?
**A.** Its MIC is 10 µg/mL (≈ 23.8 µM).

**Q.** With `OC1CCN(CC2CCN(CCOc3ccccc3)CC2)CC1` as the molecule, how does the MIC [1] read?
**A.** The MIC was 8 µg/mL (≈ 25.1 µM).

**Q.** Which results are given for `OC1CCN(CC2CCN(CC(c3ccccc3)c3ccccc3)CC2)CC1`?
**A.** Activity (J774.A1): Toxic; Activity [1]: Active; MIC [1]: 4 µg/mL (≈ 10.6 µM); Activity [3]: Active; Activity [6]: Active

**Q.** For `OCC1CCCN(CC2CCN(CC(c3ccccc3)c3ccccc3)CC2)C1` (stereo not drawn), which MIC [1] is on record?
**A.** Its MIC is 40 µg/mL (≈ 102 µM).

**Q.** How did the MIC [1] turn out when `CC(C)=CCC/C(C)=C/CN1CCC(CN2CCC(Cc3ccccc3)CC2)CC1` was run?
**A.** The MIC was 20 µg/mL (≈ 48.9 µM).

**Q.** With `c1ccc(CC2CCN(CC3CCN(CCC45CC6CC(CC(C6)C4)C5)CC3)CC2)cc1` as the molecule, how does the MIC [1] read?
**A.** Its MIC is 5 µg/mL (≈ 11.5 µM).

**Q.** With `CCC(CN1CCC(CN2CCC(O)CC2)CC1)c1ccccc1` (stereo not drawn) as the molecule, how does the MIC [1] read?
**A.** Its MIC is 8 µg/mL (≈ 24.2 µM).
